Assay results reported in PMC3972499 (Scientific Reports, 2014).
“Also recorded” adds a separate entry of the source. Positions of bridges follow the written chain, without caps; N, C: chain ends. Residues, ends and D or L forms follow the SMILES beside them.

Key:
[1] = tested on: M1.5-5 chimera (hNav1.5 with DII/S3–S4 of rNav1.4); assay: Loss-of-function assay, whole-cell patch clamp, chimera M1.5-5; assay type: cell-based; settings: 50 μM SSCM-1
[2] = tested on: WT-rNav1.4; assay: Whole-cell patch clamp, WT-rNav1.4; assay type: cell-based; settings: 50 μM SSCM-1
In short: (§1)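 Whole-cell recording at room temperature. Peptide stock was 1 mM in double-distilled water, stored in aliquots at −20°C, then diluted to the stated test concentration.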

[3] = tested on: TTX-R currents expressed on DRG cells; assay: Whole-cell patch clamp, TTX-R currents on DRG cells; assay type: cell-based; settings: 10 μM SSCM-1, containing 200 μM TTX
[4] = target: wild type hNav1.5 (Homo sapiens, UniProt Q14524); assay: Whole-cell patch clamp, HEK293 cells, wild type hNav1.5; assay type: cell-based
In short: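 HEK293 cells expressing hNav1.5, grown in DMEM with 10% FBS (5% CO2, 37°C). Pipette solution: 140 mM CsF, 10 mM NaCl, 1 mM EGTA, 10 mM HEPES, pH 7.3. Bath solution: 140 mM NaCl, 3 mM KCl, 1 mM MgCl2, 1 mM CaCl2, 10 mM HEPES, pH 7.3. Run at room temperature. Peptide stock 1 mM in ddH2O. Concentration–response curves used points as mean ± S.E. from 3–5 cells.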

[5] = tested on: WT-rNav1.3; assay: Whole-cell patch clamp, WT-rNav1.3; assay type: cell-based; settings: 50 μM SSCM-1
In short: as §1

[6] = tested on: M1.4-1 chimera (rNav1.4 with DII/S3–S4 of hNav1.5); assay: Gain-of-function assay, whole-cell patch clamp, chimera M1.4-1; assay type: cell-based
[7] = tested on: m1.5-2 chimera (hNav1.5 with DIII/S3–S4 of hNav1.7); assay: Whole-cell patch clamp, HEK293 cells, chimera M1.5-2; assay type: cell-based, human; settings: read-out: estimated IC50, room temperature, data points mean ± S.E., 3–5 cells
[8] = tested on: m1.7-1 chimera (hNav1.7 with DII/S3–S4 of hNav1.5); assay: Whole-cell patch clamp, HEK293 cells, chimera M1.7-1; assay type: cell-based, human; settings: read-out: estimated IC50, room temperature, data points mean ± S.E., 3–5 cells
[9] = tested on: hNav1.7 chimeras with S3–S4 fragments replaced by those from hNav1.5; assay: Gain-of-function assay, whole-cell patch clamp, hNav1.7 chimeras; assay type: cell-based, human; settings: 1 μM, HEK293
[10] = tested on: m1.7-4 chimera (hNav1.7 with DII + DIII + DIV S3–S4 of hNav1.5); assay: Whole-cell patch clamp, HEK293 cells, chimera M1.7-4; assay type: cell-based, human; settings: read-out: estimated IC50, room temperature, data points mean ± S.E., 3–5 cells
[11] = tested on: hNav1.5 chimeras with S3–S4 fragments replaced by those from hNav1.7; assay: Loss-of-function assay, whole-cell patch clamp, hNav1.5 chimeras; assay type: cell-based, human; settings: 1 μM, HEK293

Sequence of wild type hNav1.5 (Q14524 whole entry): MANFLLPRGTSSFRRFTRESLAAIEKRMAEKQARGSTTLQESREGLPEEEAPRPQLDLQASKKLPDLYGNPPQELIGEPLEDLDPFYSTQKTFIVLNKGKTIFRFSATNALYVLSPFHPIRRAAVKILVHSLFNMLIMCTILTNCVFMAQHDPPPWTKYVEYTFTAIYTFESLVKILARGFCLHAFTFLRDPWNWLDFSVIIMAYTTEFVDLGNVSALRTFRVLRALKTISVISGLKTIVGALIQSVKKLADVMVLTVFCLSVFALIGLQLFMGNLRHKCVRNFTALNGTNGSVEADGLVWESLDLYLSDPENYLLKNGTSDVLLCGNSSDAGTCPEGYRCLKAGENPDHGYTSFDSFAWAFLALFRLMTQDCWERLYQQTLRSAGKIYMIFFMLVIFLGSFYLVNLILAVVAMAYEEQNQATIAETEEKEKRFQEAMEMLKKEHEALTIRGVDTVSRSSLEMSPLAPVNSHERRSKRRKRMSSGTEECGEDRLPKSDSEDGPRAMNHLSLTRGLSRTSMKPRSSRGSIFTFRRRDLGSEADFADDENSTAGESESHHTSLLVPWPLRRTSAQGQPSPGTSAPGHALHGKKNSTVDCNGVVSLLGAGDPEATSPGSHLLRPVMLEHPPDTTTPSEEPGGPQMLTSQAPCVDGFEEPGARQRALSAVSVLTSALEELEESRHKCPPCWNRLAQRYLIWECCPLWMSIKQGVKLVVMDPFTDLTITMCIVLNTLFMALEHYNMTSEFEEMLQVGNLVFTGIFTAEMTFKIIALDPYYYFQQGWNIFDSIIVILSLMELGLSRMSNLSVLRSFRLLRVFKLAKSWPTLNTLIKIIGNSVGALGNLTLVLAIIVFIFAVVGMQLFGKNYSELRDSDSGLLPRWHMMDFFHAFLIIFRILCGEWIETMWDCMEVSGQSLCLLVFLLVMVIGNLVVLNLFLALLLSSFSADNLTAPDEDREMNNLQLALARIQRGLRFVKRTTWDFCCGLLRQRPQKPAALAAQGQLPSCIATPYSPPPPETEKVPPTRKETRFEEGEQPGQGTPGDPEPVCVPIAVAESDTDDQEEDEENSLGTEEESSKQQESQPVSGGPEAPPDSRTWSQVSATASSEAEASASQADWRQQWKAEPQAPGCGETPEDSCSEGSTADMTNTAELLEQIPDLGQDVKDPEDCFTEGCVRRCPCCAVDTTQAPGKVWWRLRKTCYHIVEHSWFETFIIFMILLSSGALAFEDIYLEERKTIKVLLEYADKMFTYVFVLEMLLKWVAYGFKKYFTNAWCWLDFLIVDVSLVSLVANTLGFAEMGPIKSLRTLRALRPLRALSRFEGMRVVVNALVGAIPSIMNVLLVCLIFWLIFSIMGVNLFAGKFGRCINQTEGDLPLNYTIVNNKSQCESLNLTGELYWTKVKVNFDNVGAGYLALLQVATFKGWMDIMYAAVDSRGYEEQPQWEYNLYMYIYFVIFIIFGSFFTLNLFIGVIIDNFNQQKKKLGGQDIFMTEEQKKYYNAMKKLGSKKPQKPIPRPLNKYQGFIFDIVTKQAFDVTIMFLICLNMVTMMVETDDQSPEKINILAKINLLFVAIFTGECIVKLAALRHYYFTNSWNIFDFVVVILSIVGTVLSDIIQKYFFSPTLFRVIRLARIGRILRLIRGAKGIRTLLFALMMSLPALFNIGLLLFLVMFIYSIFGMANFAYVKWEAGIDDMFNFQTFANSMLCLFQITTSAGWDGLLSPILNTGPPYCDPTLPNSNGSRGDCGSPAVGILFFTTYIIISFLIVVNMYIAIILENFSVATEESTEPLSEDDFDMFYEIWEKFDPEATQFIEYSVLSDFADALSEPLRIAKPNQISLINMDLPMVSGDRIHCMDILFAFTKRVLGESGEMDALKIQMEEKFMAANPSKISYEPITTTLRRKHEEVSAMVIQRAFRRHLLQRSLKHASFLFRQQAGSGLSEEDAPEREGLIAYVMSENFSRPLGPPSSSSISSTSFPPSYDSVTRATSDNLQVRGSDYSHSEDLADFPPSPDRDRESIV

SMILES | inhibition of chimera M1.5-5 currents [1] | inhibitory effect on rNav1.4 currents, in words [2] | inhibition of TTX-R currents, in words [3] | IC50 [4] | inhibition at 10 µM ([4]; HEK293, read-out: inhibition of wild type hNav1.5 currents) | inhibitory effect on rNav1.3 currents, in words [5] | inhibition of chimera M1.4-1 currents ([6]; 50 μM SSCM-1) | inhibitory effect on chimeric rNav1.4 (M1.4-1) currents, in words ([6]; gain-of-function) | IC50 [7] | IC50 [8] | Sensitivity to JZTX-III of hNav1.7 chimeras [9] | IC50 [10] | Sensitivity to JZTX-III inhibition of hNav1.5 chimeras [11]
CC[C@H](C)[C@H](NC(=O)CNC(=O)[C@@H](NC(=O)[C@H](CCCNC(=N)N)NC(=O)[C@@H](NC(=O)[C@H](CO)NC(=O)[C@H](CC(N)=O)NC(=O)[C@H](CCCCN)NC(=O)[C@H](Cc1ccc(O)cc1)NC(=O)[C@H](CCCCN)NC(=O)[C@@H](N)CCSC)[C@@H](C)O)C(C)C)C(=O)N[C@@H](CC(=O)O)C(=O)N[C@H](C(=O)NCC(=O)N[C@@H](CO)C(=O)N[C@H](C(=O)N[C@@H](CCC(=O)O)C(=O)N[C@@H](CC(C)C)C(=O)N[C@@H](CCC(=O)O)C(=O)N[C@@H](CC(C)C)C(=O)N[C@@H](CCC(N)=O)C(=O)N[C@@H](CCSC)C(=O)N[C@@H](CC(N)=O)C(=O)N[C@@H](CCCNC(=N)N)C(=O)N[C@@H](CCCNC(=N)N)C(=O)N[C@@H](Cc1ccc(O)cc1)C(=O)O)[C@@H](C)CC)[C@@H](C)O [SSCM-1, Screened-Sodium-Channel-Interacting peptide-1] (H-MKYKNSTRVGIDTGSIELELQMNRRY-OH) | about 15% | subtle inhibitory activity; also recorded: almost no detectable inhibitory effect | subtle inhibitory activity; also recorded: could not inhibit TTX-R currents | ~2880 nM | > 90% | subtle inhibitory activity; also recorded: almost no detectable inhibitory effect | 15% | a detectable inhibitory effect |  |  |  |  | 
CC(C)[C@H](NC(=O)[C@H](C)NC(=O)[C@@H]1CSSC[C@@H]2NC(=O)[C@@H]3CCCN3C(=O)[C@@H]3CCCN3C(=O)[C@H](CCCCN)NC(=O)CNC(=O)[C@H](CCCNC(=N)N)NC(=O)CNC(=O)[C@@H]3CSSC[C@H](NC(=O)[C@H](C)NC(=O)[C@H](Cc4ccc(O)cc4)NC(=O)CNC(=O)[C@H](CCCCN)NC(=O)[C@H](CSSC[C@H](NC(=O)[C@H](CCC(=O)O)NC(=O)CNC(=O)[C@@H](N)CC(=O)O)C(=O)NCC(=O)NCC(=O)N[C@@H](Cc4ccccc4)C(=O)N[C@@H](Cc4c[nH]c5ccccc45)C(=O)N[C@@H](Cc4c[nH]c5ccccc45)C(=O)N[C@@H](CCCCN)C(=O)N3)NC2=O)C(=O)N[C@@H](CO)C(=O)N[C@@H](CCCCN)C(=O)N[C@@H]([C@@H](C)O)C(=O)N[C@@H](Cc2c[nH]c3ccccc23)C(=O)NCC(=O)N[C@@H](Cc2c[nH]c3ccccc23)C(=O)N1)C(=O)N[C@@H](CCC(=O)O)C(=O)N[C@@H](C)C(=O)N1CCC[C@H]1C(=O)O [JZTX-III, jingzhaotoxin-III] (H-DGECGGFWWKCGRGKPPCCKGYACSKTWGWCAVEAP-OH; disulfide 4-19, 11-24, 18-31; N-terminus and C-terminus assumed) |  |  |  |  |  |  |  |  | 1050 nM | 736 nM | gained partial sensitivity to JZTX-III | 476 nM | lost its sensitivity to JZTX-III inhibition
